This passage reports Ki results from ChEMBL document CHEMBL3425420 (J Med Chem, 2015).

In assay [1] the target is T1, Induced myeloid leukemia cell differentiation protein Mcl-1 (Homo sapiens, UniProt Q07820). The assay can be described thus: Binding affinity to GST-tagged Mcl-1 (unknown origin) incubated for 60 mins by TR-FRET-binding affinity assay. In general terms: Time-resolved FRET reads energy transfer from a long-lived donor to a nearby acceptor.
Assay [2] addresses T1, Induced myeloid leukemia cell differentiation protein Mcl-1. The assay can be described thus: Displacement of FITC-Bak-BH3 peptide from Mcl-1 (unknown origin) incubated for 1.5 hrs by FPA competition assay.
Another assay concerns the target Bcl-2-like protein 1 (Homo sapiens, UniProt Q07817). The assay can be described thus: Displacement of FITC-Bak-BH3 peptide from Bcl-xL (unknown origin) incubated for 1.5 hrs by FPA competition assay. The method in brief:
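Compounds were added as a 10-point, 3-fold serial dilution and incubated 1.5 h at room temperature. IC50 came from a four-parameter fit of the anisotropy change, was converted to Ki, and duplicate values were averaged.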

Assay [3] concerns the target Apoptosis regulator Bcl-2 (Homo sapiens, UniProt P10415). Kind of assay: Displacement of FITC-Bak-BH3 peptide from Bcl-2 (unknown origin) incubated for 1.5 hrs by FPA competition assay. The method in brief:
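Compounds were added as a 10-point, 3-fold serial dilution and incubated 1.5 h at room temperature. The anisotropy change was fitted to a four-parameter variable-slope curve for IC50, converted to Ki, and duplicates were averaged.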

Bcl-2-like protein 1, sequence (Q07817 whole entry): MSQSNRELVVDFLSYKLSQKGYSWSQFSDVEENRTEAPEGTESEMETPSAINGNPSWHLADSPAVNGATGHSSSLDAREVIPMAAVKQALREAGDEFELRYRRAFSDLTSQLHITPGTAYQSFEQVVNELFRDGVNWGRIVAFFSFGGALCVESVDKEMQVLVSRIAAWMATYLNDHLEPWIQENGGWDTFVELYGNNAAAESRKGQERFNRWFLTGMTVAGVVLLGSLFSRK
T1 sequence (Q07820 whole entry): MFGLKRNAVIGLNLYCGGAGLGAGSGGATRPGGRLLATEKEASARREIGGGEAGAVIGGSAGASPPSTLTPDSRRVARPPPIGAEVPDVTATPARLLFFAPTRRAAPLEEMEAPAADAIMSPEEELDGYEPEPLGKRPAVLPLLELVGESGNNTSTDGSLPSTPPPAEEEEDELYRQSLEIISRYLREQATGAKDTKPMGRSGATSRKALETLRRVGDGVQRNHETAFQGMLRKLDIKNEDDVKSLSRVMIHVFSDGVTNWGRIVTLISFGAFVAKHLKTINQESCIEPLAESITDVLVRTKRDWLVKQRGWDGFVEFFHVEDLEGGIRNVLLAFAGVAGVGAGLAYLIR
Apoptosis regulator Bcl-2, sequence (P10415 whole entry): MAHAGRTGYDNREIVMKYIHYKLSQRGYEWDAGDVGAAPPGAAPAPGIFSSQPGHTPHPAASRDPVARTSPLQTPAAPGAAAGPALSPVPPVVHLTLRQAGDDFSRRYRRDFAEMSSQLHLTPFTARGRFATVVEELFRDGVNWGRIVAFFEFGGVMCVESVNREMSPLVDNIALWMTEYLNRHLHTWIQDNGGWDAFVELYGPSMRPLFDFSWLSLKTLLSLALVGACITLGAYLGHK

For the molecule `COCCCc1c(C(=O)O)n(CCN2CCOCC2)c2c(-c3c(C)nn(C)c3COc3ccc(N4CCN(S(=O)(=O)N(C)C)CC4)cc3)cccc12`, the affinity in assay [1], expressed as Ki, was 0.454 nM.
Regarding `O=C(O)c1cc2cccc3c2n1CCC3`, the Ki in assay [2] is 131 µM.
Consider `O=C(O)c1c(CCCOc2cccc3ccccc23)c2cccc3c2n1CCC[S+]3[O-]` (centres undefined), for which the Ki is 0.074 µM in assay [2], above 20 µM on Bcl-2-like protein 1 and 16 µM in assay [3].
`Cc1c(C(=O)O)n2c3c(cccc13)SCC2` displayed a Ki in assay [2] of 18 µM.
In assay [2], `Cc1cc(OCCCc2c(C(=O)O)n3c4c(cccc24)CCC3)cc(C)c1Cl` yielded a Ki of 0.11 µM. This Ki is about 160-fold lower than that of the molecule before.
Regarding `Cc1cc(OCCCc2c(C(=O)O)n3c4c(c(Cl)ccc24)OCC3)cc(C)c1Cl`, the Ki at Bcl-2-like protein 1 is above 20 µM.
Take `O=C(O)c1c(CCCOc2ccc3c(c2)CCCC3)c2cccc3c2n1CCS3`: the results for the Ki (in assay [2]; at Bcl-2-like protein 1; in assay [3]) were 0.41 µM, above 20 µM and 4.4 µM, respectively.
`Cc1cc(OCCCc2c(C(=O)O)n3c4c(cccc24)OCC3)cc(C)c1Cl` gave a Ki in assay [2] of 0.065 µM.
Consider `O=C(O)c1c(CCOc2cccc3ccccc23)c2cccc3c2n1CCO3`, for which the Ki came out at 1.6 µM in assay [2] and 12.7 µM at Bcl-2-like protein 1.
As to `O=C(O)c1c(CCCOc2cccc3ccccc23)c2cccc3c2n1CCO3`, the Ki was determined as 0.11 µM in assay [2] and 1.9 µM on Bcl-2-like protein 1.
With `O=C(O)c1c(CCCOc2ccc(Cl)c3ccccc23)c2cccc3c2n1CCS3`, the Ki on Bcl-2-like protein 1 amounted to 4.7 µM; in assay [3] it was 1.1 µM.
For the molecule `O=C(O)c1c(CCOc2cccc3ccccc23)c2cccc3c2n1CCC3`, the values for the Ki (in assay [2]; at Bcl-2-like protein 1) were 4 µM and above 20 µM, respectively.
For the molecule `O=C(O)c1c(CCCOc2cccc3ccccc23)c2cccc3c2n1CCS3(=O)=O`, the figures for the Ki (in assay [2]; at Bcl-2-like protein 1) were 0.088 µM and above 20 µM, respectively.
The like results for `Cc1cc(OCCCc2c(C(=O)O)n3c4c(c(Cl)ccc24)CCC3)cc(C)c1Cl` were, in that order, 0.003 µM and 5.2 µM.
On Bcl-2-like protein 1, `Cc1cc(OCCCc2c(C(=O)O)n3c4c(cccc24)SCCC3)cc(C)c1Cl` displayed a Ki above 20 µM.
As for `O=C(O)c1c(CCCOc2cccc3c2CCCC3)c2cccc3c2n1CCS3`, the inhibition constant (Ki) in assay [2] worked out at 0.15 µM; on Bcl-2-like protein 1, 3 µM.
In the case of `O=C(O)c1c(CCCOc2cccc3ccccc23)c2cccc3c2n1CCCS3`, the inhibition constant Ki in assay [2] was 0.17 µM; at Bcl-2-like protein 1, 7.4 µM; in assay [3], 9.9 µM.
Regarding `O=C(O)c1c(CCCOc2cccc3ccccc23)c2cccc3c2n1CCC3`, the results for the Ki (in assay [2]; at Bcl-2-like protein 1) were 0.31 µM and above 20 µM, respectively.
Molecule `O=C(O)c1cc2cccc3c2n1CCS3` yielded a Ki in assay [2] of 51 µM.
`Cc1c(C(=O)O)n2c3c(cccc13)OCC2` came in with a Ki in assay [2] of 18 µM.
For the molecule `Cc1cc(OCCCc2c(C(=O)O)n3c4c(cccc24)SCC3)ccc1Cl`, the Ki in assay [2] was 0.21 µM; on Bcl-2-like protein 1, above 20 µM; in assay [3], 6.3 µM.
In the case of `Cc1cc(OCCCc2c(C(=O)O)n3c4c(cccc24)SCC3)cc(C)c1Cl`, the Ki on Bcl-2-like protein 1 is above 20 µM; in assay [3], 2.3 µM.
For `O=C(O)c1cc2ccccc2[nH]1` [INDOLE-2-CARBOXYLIC ACID], the Ki in assay [2] is above 1000 µM.
On the same count and under the same terms, in the case of `Cc1c(C(=O)O)n2c3c(cccc13)CCC2` it was 90 µM.
As to `O=C(O)c1c(CCCOc2cccc3ccccc23)c2cccc3c2n1CCS3`, the inhibition constant Ki in assay [2] was 0.12 µM; at Bcl-2-like protein 1 it was above 20 µM; in assay [3] it was 3.1 µM.
As for `O=C(O)c1c(CCCOc2cccc3ccccc23)c2cccc3c2n1CCCS3(=O)=O`, the Ki is 0.061 µM in assay [2], above 20 µM at Bcl-2-like protein 1 and 11.7 µM in assay [3].
In turn, `O=C(O)c1c(CCOc2cccc3ccccc23)c2cccc3c2n1CCS3` displayed a Ki in assay [2] of 3 µM.
Molecule `CC1Cn2c(C(=O)O)cc3cccc(c32)S1` (centres undefined) had a Ki in assay [2] of 35 µM.

One may read the Ki as a dissociation constant, usually derived from enzyme kinetics or from competition with a known ligand. A low value points to higher affinity.
